# Out of some 1,300 compounds screened, about 65 (5%) were called active. The list is a sample of the results. Measured potencies and affinities stand elsewhere. Unmarked numbers belong to inactive results.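 Rule for the calls: active = growth inhibition reaching a set limit at one or more tested doses; inactive = the rest.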
# Test: wild-type E. coli BW25113 antibacterial activity – OD615, dose response (AID 638)
# Conditions: at 100 µM (top of the series) unless noted
# Method in brief: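 Assay system: E. coli BW25113 wild type. Doses: compound concentration series. Timing: 20 h compound exposure, 37 °C. Technique: OD615 absorbance. Medium: LB broth containing kanamycin at 50 µg/mL. Benchmarks: chloramphenicol at 30 µM final as inhibition control. Measure: IC50 from 4-parameter logistic, bounds fixed 0–100%.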
row,Compound,growth inhibition
1,CCCn1c(CNc2ccc(Br)cc2)nc2ccccc21,7.8%
2,CC1CCN(c2nc3ccccc3nc2C(C#N)S(=O)(=O)c2ccccc2)CC1 (configuration not stated),-11.4%
3,c1ccc(N2CCN(c3ncnc4c3oc3ccccc34)CC2)cc1,-9.68%
4,C=C(C)COc1ccc(-c2n[nH]c(C)c2-c2ccccc2)c(O)c1,20.5% (active)
5,CCn1c(Cn2nnc(-c3ccccc3)n2)nnc1SCc1ccc(Cl)c(Cl)c1,-0.33%
6,CCOc1ccc2[nH]c3c(N4CCN(c5ccccn5)CC4)ncnc3c2c1,-8.17%
7,O=C(CS(=O)(=O)c1ccccc1)Nc1nc(-c2ccccc2)cs1,7.34%
8,COc1ccccc1N1CCN(C(=O)COc2ccc(C)cc2Br)CC1,12.1%
9,Cc1cc(N2CCN(C(c3ccccc3)c3ccccc3)CC2)n2ncnc2n1,6.9%
10,N#Cc1nc(Cc2ccccc2)oc1NCc1ccccc1Cl,14.5%
11,CC1CCCCC1n1c(=S)[nH]c2ccccc2c1=O (configuration not stated),-0.57%
12,O=C(Nc1ccc(Cl)c(Cl)c1)N1CCSC1c1ccco1 (configuration not stated),15.6%
13,CCOC(=O)Cc1c(C)nc2c(-c3cccc(Br)c3)c[nH]n2c1=O,7.94%
14,Cc1cccc(N2C(N)=C(C#N)C(C#N)(C#N)C2c2ccccc2)c1 (configuration not stated),-0.76%
15,O=C(OC1CCCCC1)c1ccc(NC(=O)c2ccco2)cc1,2.7%
16,N=c1c2c(-c3ccccc3)c(-c3ccccc3)n(Cc3ccco3)c2ncn1Cc1ccco1,8.39%
17,C=C(C)COc1ccc(-c2n[nH]c(C)c2Oc2ccccc2OC)c(O)c1,0.02%
18,COc1ccc(Cl)cc1N1CCN(CCNC(=O)Nc2ccccc2C)CC1,-2.62%
19,CCCc1cc(C(=O)Nc2cccc(Cl)c2)no1,12.5%
20,C=CCn1c(SCC(O)Cn2c3ccccc3c3ccccc32)nnc1-c1ccco1 (configuration not stated),-9.43%
21,O=C(c1cccc(COc2ccc(Cl)cc2Cl)c1)N1CCN(c2ccccn2)CC1,-14.7%
22,CSc1nc2ccc(NS(=O)(=O)c3ccc4c(c3)OCCO4)cc2s1,-7.17%
23,Cc1cc2n(n1)C(c1ccc3c(c1)OCO3)Nc1c(C)cccc1-2 (configuration not stated),-5.6%
24,CC(=Nc1ccc(O)cc1)c1sc2ccccc2c1O,-1.71%
25,Cc1ccc(-c2csc3ncnc(Sc4nnc(CN5CCCCCC5=O)o4)c23)cc1,5.4%
26,CCC(Oc1ccccc1)C(=O)Nc1ccc(-c2nnc(-c3ccco3)o2)cc1 (configuration not stated),-9.73%
27,c1ccc(-c2nc(CSc3nnc(-c4cccs4)o3)cs2)cc1,-5.14%

# Reference: PubChem BioAssay AID638 (SRMLSC, 2007)
